Experimental data published in ChEMBL document CHEMBL1123621, “Total synthesis and biological evaluation of structural analogues of compactin and dihydromevinolin” (J Med Chem, 1987).

molecular target: T1, 3-hydroxy-3-methylglutaryl-coenzyme A reductase (Rattus norvegicus, UniProt P51639); experiment: Binding affinity against HMG-CoA reductase in rat liver microsomes; design: species or system Microsome; settings: not given
T1 sequence (P51639 whole entry): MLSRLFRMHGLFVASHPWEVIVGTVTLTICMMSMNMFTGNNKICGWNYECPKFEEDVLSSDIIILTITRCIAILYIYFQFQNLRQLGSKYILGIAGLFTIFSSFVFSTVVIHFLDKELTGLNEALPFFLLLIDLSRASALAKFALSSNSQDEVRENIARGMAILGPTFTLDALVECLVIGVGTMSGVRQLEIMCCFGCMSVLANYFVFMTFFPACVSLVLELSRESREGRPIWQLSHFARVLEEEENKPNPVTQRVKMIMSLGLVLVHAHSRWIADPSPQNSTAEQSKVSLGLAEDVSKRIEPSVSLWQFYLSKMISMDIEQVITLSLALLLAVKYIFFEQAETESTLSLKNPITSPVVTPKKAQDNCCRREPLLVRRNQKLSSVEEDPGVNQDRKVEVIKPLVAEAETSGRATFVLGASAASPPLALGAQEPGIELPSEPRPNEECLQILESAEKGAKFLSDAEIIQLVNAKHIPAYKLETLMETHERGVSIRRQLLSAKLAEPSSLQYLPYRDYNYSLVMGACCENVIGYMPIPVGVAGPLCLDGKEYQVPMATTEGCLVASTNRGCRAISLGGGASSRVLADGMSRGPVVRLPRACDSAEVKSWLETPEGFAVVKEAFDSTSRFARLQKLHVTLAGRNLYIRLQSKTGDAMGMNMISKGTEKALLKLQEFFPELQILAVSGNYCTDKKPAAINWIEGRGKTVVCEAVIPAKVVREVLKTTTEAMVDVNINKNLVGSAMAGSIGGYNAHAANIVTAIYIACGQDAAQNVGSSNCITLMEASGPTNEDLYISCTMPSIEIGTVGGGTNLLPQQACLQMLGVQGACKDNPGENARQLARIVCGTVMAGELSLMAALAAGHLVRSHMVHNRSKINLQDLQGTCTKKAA
How it was run: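 Rat liver microsomes (Edwards preparation, stored at -78 °C), 1.3 mg (0.068 mg protein) per 500 μL assay; 150 mM phosphate pH 6.8, 180 mM KCl, 16 mM Na2EDTA, 9 mM DTT, 10.0 mM glucose 6-phosphate, 2.1 mM NADP, 2 U G6P dehydrogenase, 20 μM (R,S)-[3-14C]HMG-CoA; lactones preincubated 30 min at 37 °C for ring opening; inhibitors in DMSO; KOH stop; four concentrations in duplicate; I50 extrapolated from %inhibition vs log concentration.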

Ki [nM] | SMILES
1.4 | CC[C@H](C)C(=O)O[C@H]1CCC=C2C=C[C@H](C)[C@H](CC[C@@H]3C[C@@H](O)CC(=O)O3)[C@H]21 [MEVASTATIN]

molecular target: T1, 3-hydroxy-3-methylglutaryl-coenzyme A reductase; experiment: Inhibition of HMG-CoA reductase in rat liver microsomes; design: species or system Microsome; settings: read-out: I50
How it was run: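 Rat liver microsomes (0.068 mg protein) in 150 mM phosphate pH 6.8, 180 mM KCl, 16 mM EDTA, 9 mM DTT, 10.0 mM glucose 6-phosphate, 2.1 mM NADP, G6P dehydrogenase, 20 μM (R,S)-[3-14C]HMG-CoA. Lactones were preincubated 30 min at 37 °C for ring opening. Inhibitors were given in DMSO. Reaction stopped with KOH; initial mevalonate rate measured. Four concentrations over four log units, in duplicate; I50 extrapolated from %inhibition vs log concentration.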

SMILES | IC50 [nM]
CC[C@H](C)C(=O)O[C@H]1CCC=C2C=C[C@H](C)[C@H](/C=C/C(=O)C[C@@H](O)CC(=O)O)[C@H]21 | 630
CC[C@H](C)C(=O)O[C@H]1CCC=C2C=C[C@H](C)[C@H](CCC(=O)C[C@@H](O)CC(=O)O)[C@H]21 | 32
CC[C@H](C)C(=O)O[C@@H]1CCC=C2C=C[C@@H](C)[C@@H](CC[C@@H]3C[C@@H](O)CC(=O)O3)[C@@H]21 | 10000
CC[C@H](C)C(=O)O[C@H]1CCC=C2C=C[C@H](C)[C@H](COC(=O)CCCC(=O)O)C21 (some centres not stated) | 7100
CC[C@H](C)C(=O)O[C@@H]1CCC=C2C=C[C@@H](C)[C@@H](COC(=O)C[C@@H](O)CC(=O)O)[C@@H]21 | > 25000
CC[C@H](C)C(=O)O[C@H]1CCC=C2C=C[C@H](C)[C@H](COC(=O)C[C@@H](O)CC(=O)O)[C@H]21 | 630
CC[C@H](C)C(=O)O[C@H]1CCC=C2C=C[C@H](C)[C@H](CC[C@@H]3C[C@@H](O)CC(=O)O3)[C@H]21 [MEVASTATIN] | 13

Continued by falling IC50, values first:

IC50 [nM] | SMILES
110000 | CC[C@H](C)C(=O)O[C@@H]1CCC=C2C=C[C@@H](C)[C@@H](COC(=O)CCCC(=O)O)[C@@H]21
79000 | CC[C@H](C)C(=O)O[C@@H]1CCC=C2C=C[C@@H](C)[C@@H](CC[C@H]3C[C@@H](O)CC(=O)O3)[C@@H]21
25000 | CC[C@H](C)C(=O)O[C@@H]1CCC=C2C=C[C@@H](C)[C@@H](COC(=O)C[C@H](O)CC(=O)O)[C@@H]21
5000 | CC[C@H](C)C(=O)O[C@H]1CCC=C2C=C[C@H](C)[C@H](COC(=O)C[C@H](O)CC(=O)O)[C@H]21
4000 | CC[C@H](C)C(=O)O[C@H]1CCC=C2C=C[C@H](C)[C@H](CC[C@@H]3C[C@H](O)CC(=O)O3)C21 (some centres not stated)
2000 | CC[C@H](C)C(=O)O[C@H]1CCC=C2C=C[C@H](C)[C@H](CC[C@H]3C[C@@H](O)CC(=O)O3)C21 (some centres not stated)
2000 | CC[C@H](C)C(=O)O[C@H]1CCC=C2C=C[C@H](C)[C@H](CC[C@H]3C[C@H](O)CC(=O)O3)C21 (some centres not stated)
320 | CC[C@H](C)C(=O)O[C@H]1C[C@@H](C)C[C@@H]2C=C[C@H](C)[C@H](/C=C/C(=O)C[C@@H](O)CC(=O)O)C12 (some centres not stated)
1.6 | CC[C@H](C)C(=O)O[C@H]1C[C@@H](C)C[C@@H]2C=C[C@H](C)[C@H](CC[C@@H]3C[C@@H](O)CC(=O)O3)C12 (some centres not stated)
